Source: PubChem BioAssay (Columbia University Molecular Screening Center)
Insulin prom act – TRM-6 insulin promoter activation. TRM-6 cells (human fetal islet line), insulin promoter eGFP reporter, imaging; plate-scaled: unstimulated 0, stimulated control 100. activation, % at 2 µM. actives 0.81% (n = 130,000);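 active = activation at 2 µM above a set limit, confirmed on inspection of the cell images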;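 note: share of cells whose green reporter signal exceeds an intensity cutoff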
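Assay system: TRM-6 insulin promoter–eGFP reporter cells / Input: 1,000 cells per well / Medium: Low-glucose (5.5 mM) medium with tamoxifen / Also added: tamoxifen inducer, 0.75 µM, in seeding medium / Timing: overnight tamoxifen, then two-day compound incubation at 37 °C / Signal: automated fluorescence imaging of paraformaldehyde-fixed, Hoechst-counterstained cells, green channel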
Active calls of the source: *. This is one part of a sample in which hits are shown more often than they occur.

SMILES | Insulin prom act
CC12CCC3C(CC=C4CC5(CCC43C)OCCO5)C1CCC2=O (centres undefined) | 5
COC(=NC1CCCC1)C(O)c1c[nH]c2ccccc12 (centres undefined) | 667*
O=C(CNS(=O)(=O)c1cccs1)N1CCC2(CC1)OCCO2 | 0
C=CC(C)C(C(=O)c1ccccc1)N(C)C (centres undefined) | 7
Cc1ccc[n+](CC(O)Cn2c3ccccc3c3ccccc32)c1 (centres undefined) | 106
O=[P+](Cc1ccccc1)Cc1ccccc1 | 117
Cc1ccccc1-n1c(-c2ccco2)nc2ccccc2c1=O | -80
O=C1NC(c2cc3ccccc3nc2Cl)Nc2ccccc21 (centres undefined) | 8
Cn1c(O)c(C(=NCCc2c[nH]c3ccccc23)c2ccccc2)c(=O)n(C)c1=O | 0
COc1ccc(N=Cc2c(O)n(-c3ccc(C)cc3)c(=O)[nH]c2=O)cc1 | -83
O=C(C1CC(=O)N(C2CCCCCCC2)C1)N1CCC2(CC1)OCCO2 (centres undefined) | -74
O=C1C2CCN(CC2)C1Cc1ccc(OCCOc2ccccc2)cc1 (centres undefined) | -8
CC1CCC/C=C/C2CC(O)CC2C(O)/C=C/C(=O)O1 (centres undefined) | 228*
Cc1ccc(Cn2nc(C)c(C=O)c2Cl)cc1 | -10
O=C(c1cc(-c2ccccc2)on1)N1CCC2(CC1)OCCO2 | 0
CC12CCCCC1N(O)CN2O (centres undefined) | 3
O=C(O)C1C2CCC(O2)C1C(=O)NC1CCCCC1 (centres undefined) | -3
O=C(COc1ccccc1F)N1CCN(CCN2C(=O)c3cccc4cccc(c34)C2=O)CC1 | 7
CC1CCC[C@H](O)CCCCCc2cc(O)cc(O)c2C(=O)O1 (some centres undefined) | 148
CC12CN3CC(C)(CN(C1)C31CCOCC1)C2=O | -75
Cc1ccc(C2=NC(C)(C)N3C2C3c2ccc([N+](=O)[O-])cc2)cc1 (centres undefined) | 8
Cc1sc2nc(COC(=O)Cc3ccccc3)[nH]c(=O)c2c1C | -8
Cc1ccc2c(c1)N(CCC(=O)N1CCC3(CC1)OCCO3)C(=O)CO2 | 8
CN1CCC(C)(O)C2CCCCC21 (centres undefined) | -7
CC(C)N1CCC2(CC1)NC(CO)(CO)CO2 | -6
SMILES | Insulin prom act
COc1c(C)cc(C(=O)C2CCCN(Cc3ccccn3)C2)cc1C (centres undefined) | 319*
CCn1c(O)c(C=Nc2cc(Cl)ccc2Cl)c(=O)n(CC)c1=O | -64
CCOC(=O)c1ccc(N=Cc2c(O)n(-c3ccccc3F)c(=S)[nH]c2=O)cc1 | -3
O=P(O)(O)C#Cc1ccccc1 | 4
Cc1ccc(S(=O)(=O)CC(C)(O)C(=O)Nc2cccc(C(F)(F)F)c2)cc1 (centres undefined) | 212*
CN1C(=O)N(C)C(=O)C2(Cc3c(ccc4ccccc34)N(C)C2)C1=O | 129*
O=C1c2cccc3cccc(c23)C(=O)N1/N=C/c1c(O)n(-c2ccccc2)c(=O)[nH]c1=O | 5
Cc1ccc(Cc2c(C)nc3nc(SCC(=O)N4CCC5(CC4)OCCO5)nn3c2C)cc1 | 125*
CCN(CC)c1ccc(N=Cc2c(O)n(-c3cc(OC)ccc3OC)c(=O)[nH]c2=O)cc1 | 650*
CN(C)CCCN=Cc1c(O)n(CCc2ccccc2)c(=O)[nH]c1=O | -7
CC(=O)OC1C2CCCC1C(N1CCCC1)CC2 (centres undefined) | -3
Cc1cc(C)nc(-n2c(C)nc3cc(Cl)ccc3c2=O)c1 | 9
Clc1ccc2c(c1)C(c1ccccc1Cl)=NCc1nnc(Br)n1-2 | 190
OC(CCNCCc1c[nH]c2ccccc12)C(F)(F)F (centres undefined) | -9
CC(=O)CC(C)(C)n1c[n+](C)nn1 | 9
CC1(C)C2CC=C(CN3CCC(O)CC3)C1C2 (centres undefined) | -77
COc1ccc(-n2c(Cc3cccc([N+](=O)[O-])c3)nc3ccccc3c2=O)cc1 | 3
Cc1cccc(-n2c(O)c(C=NCCCN3CCOCC3)c(=O)[nH]c2=O)c1C | 3
CN1/C(=C\C=C2C(=O)NC(=O)NC2=O)C(C)(C)c2ccccc21 | 0
CN1CSC(=S)N(C)C1 | -68
CC(=Nc1c(C)n(C)n(-c2ccccc2)c1=O)c1c(O)n(Cc2ccccc2)c(=O)[nH]c1=O | 0
Cc1c(N=Cc2c(O)n(CCc3ccc(F)cc3)c(=O)[nH]c2=O)c(=O)n(-c2ccccc2)n1C | 400*
CCP(=S)(CC)c1ccc(N(C)C)cc1 | 396*
Cc1ccc(-n2c(O)c(/C=N/N3CCCCC3c3cccnc3)c(=O)[nH]c2=S)cc1 (centres undefined) | 3
CSc1ccc(C(=O)C2CCCN(Cc3cc4ccccc4[nH]3)C2)cc1 (centres undefined) | -6
SMILES | Insulin prom act
O=[N+]([O-])[N-][n+]1cnn(Cc2ccc(Cl)cc2)c1 | 141*
C[N+]12CCC(CC1)C(C(O)(c1ccccc1)c1cccs1)C2 (centres undefined) | 0
O=C1NC(=O)C(CCc2ccncc2)(Cc2ccc([N+](=O)[O-])cc2)C(=O)N1 | 7
O=C(N/N=C\C1C(=O)NC(=S)N(c2ccccc2)C1=O)c1ccc(O)cc1 (centres undefined) | 0
O=P(O)(O)Cc1ccccc1OP(=O)(c1ccccc1)c1ccccc1 | 0
Cn1c(=O)n(C)c2cc([N+](=O)[O-])c(N3CCNCC3)cc21 | 0
CCCCc1nc2ccccc2c(=O)n1-c1ccc(Cl)cc1[N+](=O)[O-] | -7
O=C(CN1CC(c2ccccc2)CC1=O)Nc1ccc(F)cc1 (centres undefined) | -38
O=C1NC(=O)C(Cc2cccs2)C(=O)N1 | 0
Cc1nn(Cc2ccccc2)c(C)c1C(=O)OCC(=O)Nc1ccccc1SCC#N | 118
Nc1ccc(Cl)cc1C(=O)c1ccccc1Cl | 433*
CCN(CC)c1ccc(/C=N/c2sc3c(c2C#N)C2CCN3CC2)c(O)c1 | 285*
O=c1c2ccccc2[se]n1-c1ccccc1 | 0
Cc1ccc(CS(=O)(=O)CCC(=O)N2CCC3(CC2)OCCO3)cc1 | 9
O=C(COc1ccc(Cl)cc1)N1CCN(Cc2ccc([N+](=O)[O-])cc2)CC1 | 9
O=C(c1ccc2c(c1)OCO2)C1CCCN(Cc2ccccn2)C1 (centres undefined) | -7
CC(C)N(CC(O)c1cccc([N+](=O)[O-])c1)C(C)C (centres undefined) | 8
O=C(Nc1ccc(Br)cc1)c1nn(C23CC4CC(CC(C4)C2)C3)cc1Br | 7
O=C(NCc1ccc(C(=O)N2CCC3(CC2)OCCO3)cc1)c1cccc(Br)c1 | 227*
CN1/C(=C\C=C\C2=[N+](C)c3ccc4ccccc4c3C2(C)C)C(C)(C)c2ccccc21 | 151*
